In ChEMBL document CHEMBL4371016, “Proline- and Arginine-Rich Peptides as Flexible Allosteric Modulators of Human Proteasome Activity” (J Med Chem, 2019):

Experiments:
[1] = compound: CC(C)C[C@H](NC(=O)[C@H](Cc1ccc(O)cc1)NC(=O)[C@@H]1CCCN1C(=O)[C@@H]1CCCN1C(=O)[C@H](CCCNC(=N)N)NC(=O)[C@@H]1CCCN1C(=O)[C@H](CCCNC(=N)N)NC(=O)[C@H](CCCNC(=N)N)NC(=O)[C@@H](N)CCCNC(=N)N)C(=O)N1CCC[C@H]1C(=O)N[C@@H](CCCNC(=N)N)C(=O)N[C@@H](Cc1c[nH]c2ccccc12)C(=O)NCC(=O)O; experiment: (§1) Non-competitive mixed-type inhibition of SDS-activated human erythrocytes 20S proteasome chymotrypsin like activity assessed as substrate Km using Suc-LLVY-AMC as substrate measured every 2 mins up to 60 mins by fluorescence assay
How it was run: (§2)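 SDS-activated CP at 1.4 nM. Suc-LLVY-AMC varied from 20 to 200 μM at inhibitor levels of 0.05, 0.1 and 0.2 μM. Fluorescence read kinetically at 37 °C. […] Three independent replicates.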

[2] = compound: CC(C)C[C@H](NC(=O)[C@H](Cc1ccc(O)cc1)NC(=O)[C@H](CCCNC(=N)N)NC(=O)[C@H](CCCNC(=N)N)NC(=O)[C@@H](N)CCCNC(=N)N)C(=O)N1CCC[C@H]1C(=O)N[C@@H](CCCNC(=N)N)C(=O)N[C@@H](Cc1c[nH]c2ccccc12)C(=O)NCC(N)=O; experiment: as §1; how it was run: as §2
[3] = compound: CC(C)C[C@H](NC(=O)[C@H](Cc1ccc(O)cc1)NC(=O)[C@@H]1CCCN1C(=O)[C@@H]1CCCN1C(=O)[C@H](CCCNC(=N)N)NC(=O)[C@@H]1CCCN1C(=O)[C@H](CCCNC(=N)N)NC(=O)[C@H](CCCNC(=N)N)NC(=O)[C@@H](N)CCCNC(=N)N)C(=O)N1CCC[C@H]1C(=O)N[C@@H](CCCNC(=N)N)C(=O)N[C@@H](Cc1c[nH]c2ccccc12)C(=O)NCC(=O)O; experiment: (§3) Non-competitive mixed-type inhibition of SDS-activated human erythrocytes 20S proteasome chymotrypsin like activity assessed as substrate Vmax using Suc-LLVY-AMC as substrate measured every 2 mins up to 60 mins by fluorescence assay; how it was run: as §2
[4] = compound: CC(C)C[C@H](NC(=O)[C@H](Cc1ccc(O)cc1)NC(=O)[C@H](CCCNC(=N)N)NC(=O)[C@H](CCCNC(=N)N)NC(=O)[C@@H](N)CCCNC(=N)N)C(=O)N1CCC[C@H]1C(=O)N[C@@H](CCCNC(=N)N)C(=O)N[C@@H](Cc1c[nH]c2ccccc12)C(=O)NCC(N)=O; experiment: as §3; how it was run: as §2

B1: Proteasome Macropain subunit MB1 (Homo sapiens), P28074 (protein)
chain: MALASVLERPLPVNQRGFFGLGGRADLLDLGPGSLSDGLSLAAPGWGVPEEPGIEMLHGTTTLAFKFRHGVIVAADSRATAGAYIASQTVKKVIEINPYLLGTMAGGAADCSFWERLLARQCRIYELRNKERISVAAASKLLANMVYQYKGMGLSMGTMICGWDKRGPGLYYVDSEGNRISGATFSVGSGSVYAYGVMDRGYSYDLEVEQAYDLARRAIYQATYRDAYSGGAVNLYHVREDGWIRVSSDNVADLHEKYSGSTP
Question: Which Km [1] does the source give for B1 here?
Answer: 17.4 µM

Question: What about the Km [2] of the same protein?
Answer: 14 µM

Question: And the Vmax [3]?
Answer: 13.6 s⁻¹

Question: And the Vmax [4]?
Answer: 13.5 s⁻¹
